Paper PMC3064480 (Molecular bioSystems, 2010)
“Also recorded” adds a separate entry of the source. Blank lines part the entries; values can stand above or below the compound they belong to. Ends that are not written are not given here.

Experiments:
[1] = test system: TGF-β responsive SBE(CAGA)12-luciferase reporter, Mv1Lu cells; test: Reporter gene assay, SBE; assay type: cell-based, mink; settings: 10 μM SB-431542; 10 pM TGF-β1
Procedure, shortened: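 Mv1Lu cells stably carrying the SBE(CAGA)12-Luc reporter were grown in DMEM with 10% FBS. About 4000 cells were plated and left to attach overnight. Medium was changed to DMEM with 0.2% FBS 4 h before treatment. Cells received TGF-β1, TGF-β1 with serial dilutions of test peptide, or peptide alone, with untreated cells as control, in triplicate. After 18-24 h, Bright-Glo luminescence was normalised to cell number by CellTiter-Glo.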

BMPR-IA-ED = test: SPR, BMPR-IA-ED; assay type: binding, human; settings: verification of immobilized receptor activity
Procedure, shortened: (§1)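 In a separate run, recombinant human β-glycan-ED (residues 21-781), BMPR-IA-ED (Gln24-Arg152, Fc chimera) and ActRII-ED (Ser25-Pro134, Fc chimera) were amine-coupled on a CM5 chip to about 1600, 3300 and 4300 RU. Serial dilutions of peptide-bearing dendrimer in HBS, within 2.9 nM–6 μM, were injected for 5 min with 5 min dissociation at 10 μL/min. Reference subtraction and HCl regeneration were used.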

ActRII-ED = test: SPR, ActRII-ED; assay type: binding, human; settings: verification of immobilized receptor activity
Procedure, shortened: as §1

TβRI-ED [2] = molecular target: T1, TβRI-ED (Homo sapiens, UniProt P36897); test: competition ELISA; assay type: binding
T1 sequence (P36897 25-125): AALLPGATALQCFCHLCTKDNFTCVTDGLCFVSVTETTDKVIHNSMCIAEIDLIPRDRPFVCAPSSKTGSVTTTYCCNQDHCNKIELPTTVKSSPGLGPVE
Procedure, shortened: (§2)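 Equimolar TβRI-ED (residues 1-101, 1.0 μg) or TβRII-ED (1-137, 1.5 μg), E. coli-expressed and refolded, was coated at 4 °C for 12 h. For Kd, M13 phage clones at various concentrations were bound for 1 h at room temperature in 2% BSA/PBS/0.5% Tween 20, with BSA wells as control. For IC50, fixed phage near its apparent Kd was mixed with varying peptide. Read-out was anti-M13-HRP, then ABTS/H2O2 for 30 min and A405; mean ± SD.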

[3] = molecular target: T2, TβRII-ED (residues 1-137) (Homo sapiens, UniProt P37173); test: competition ELISA; assay type: binding
Procedure, shortened: as §2

TβRI-ED (residues 7-91) = molecular target: T3, TβRI-ED (residues 7-91) (Homo sapiens, UniProt P36897); test: SPR, TβRI-ED; assay type: binding; settings: TGF-β1 41 pM to 30 nM
T3 sequence (P36897 31-115): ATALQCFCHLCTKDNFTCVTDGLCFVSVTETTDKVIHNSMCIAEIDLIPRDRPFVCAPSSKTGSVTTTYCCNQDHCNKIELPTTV
Procedure, shortened: (§3)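 CM5 chip with HBS (pH 7.4) running buffer. TβRI-ED (residues 7-91), TβRII-ED (1-137) and endoglin-ED (26-586) were amine-coupled (EDC/NHS) from 20 μg/mL in 10 mM NaOAc pH 5.0 to about 3600, 1900 and 7300 RU, then blocked with ethanolamine. The protein-free reference signal was subtracted. Surfaces were regenerated with 100 mM HCl for 30 s.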

[4] = molecular target: T2, TβRII-ED (residues 1-137); test: SPR, TβRII-ED; assay type: binding
Procedure, shortened: as §3

monomeric TβRII-ED = settings: previous SPR studies; cited from earlier work
[5] = molecular target: artificially dimerized TβRII-ED; settings: previous SPR studies; cited from earlier work
TβRII = settings: read-out: Kd (binding to two copies of TβRII); approximate (~) range; cited from earlier work
TβRI-ED [6] = settings: TGF-β alone; cited from earlier work

Compound: NC(=O)c1ccc(-c2nc(-c3ccc4c(c3)OCO4)c(-c3ccccn3)[nH]2)cc1 [SB-431542]
inhibition of TGF-β-induced luciferase gene expression [1]: completely blocked; also recorded: inhibited TGF-β regulated luciferase gene expression

Compound: BMP-4: known ligand of BMPR-IA and ActRII
binding of BMP-4 (BMPR-IA-ED): ability to bind BMP-4
binding of BMP-4 (ActRII-ED): ability to bind BMP-4

Compound: MHRMPSFLPTTL [Pep2]
IC50 (TβRI-ED [2]): 256 µM
Kd (TβRI-ED [2]): ~10 µM
IC50 [3]: 274 µM
Kd [3]: ~10 µM

Compound: TGF-β3: TGF-β isoform 3
Kd (TβRII): 0.005 to 0.03 nM

Second part, led by results:

IC50 (TβRI-ED [2]): 110 µM
Kd (TβRI-ED [2]): ~10 µM
IC50 [3]: 156 µM
Kd [3]: ~10 µM
Compound: LTGKNFPMFHRN [Pep1]

Kd ([4]; read-out: apparent Kd, TGF-β1 41 pM to 30 nM, dose dependent SPR responses, surface a mixture of monomeric and dimeric receptor): ~0.0014 µM
Compound: TGF-β1: Recombinant human TGF-β1, disulfide-linked homodimer growth factor
binding to TβRI-ED surface (TβRI-ED (residues 7-91)): did not bind detectably; also recorded: no observable affinity
Kd (monomeric TβRII-ED): ~0.1 µM
Kd [5]: ~5 pM
Kd (TβRII): 0.005 to 0.03 nM

saturating concentration ([4]; binding to TβRII-ED, SPR): 10 nM
Compound: TGF-β: transforming growth factor β, generic wording; TGF-β1 in the authors' own experiments
affinity for TβRI-ED (TβRI-ED [6]): weak affinity
